Measurements gathered from unrelated publications.
Protocols differ between the studies behind these lines.

For `O=C(C=Cc1ccccc1)Nc1cc(-c2ccnc(N3CCC(O)CC3)c2)ccn1`, the half-life was 0.47 h (female Sprague-Dawley rat, plasma; intravenous, 5 mg/kg).
The viability of `COc1cc(C2NC(=O)NC(C)=C2C(=O)OC(C)C)ccc1OCc1ccccc1` (stereo not shown) is reported as 91% (MCF-10A; cell growth or viability, MTT; 50 µM, 96 h).
The inhibition of `O=C(c1ccc(OCCN2CCCCC2)cc1)c1c(-c2ccc(O)cc2)sc2cc(O)ccc12` is reported as about 50% (Broad substrate specificity ATP-binding cassette transporter ABCG2 (ABCG2, Homo sapiens, UniProt Q9UNQ0); transporter uptake, inhibitor; Sf9; 10 µM, pH 7, cell membranes).
`CC1=C(C(=O)OC(C)C)C(c2cccc(O)c2)NC(=S)N1` (stereo not shown) has a viability of 93% (MCF-10A; cell growth or viability, MTT; 50 µM, 96 h).
The half-life of `CC(=Nc1ccc(N=Cc2cnccn2)cc1)N(C)C` is reported as 1.53 h (male Sprague-Dawley rat, plasma; intravenous, 20 mg/kg).
`COc1cccc2c1C(=O)c1c(O)c3c(c(O)c1C2=O)C[C@@](O)(C(=O)CO)C[C@@H]3O[C@H]1C[C@H](N)[C@H](O)[C@H](C)O1` has a viability of 23.9% (K562; cell growth or viability, MTT; 100 µg/mL).
`N#C[C@@]12C[C@@H]1[C@@H](n1cnc3c(N[C@@H](C4CCC4)C4CC4)nc(I)nc31)[C@H](O)[C@@H]2O` gave a half-life of 2.2 h (male Wistar rat, plasma; oral, 1 mg/kg).
`Nc1ccc(/C=C/C(=O)NCc2cc3cc(-c4ccc(C(=O)N5CCC(F)(F)CC5)cc4)cc(-c4ccc(F)cc4)c3o2)cn1` has a half-life of 5.61 h (rat, plasma; intravenous, 1 mg/kg).
For `CC1(CN)CCN(c2cnc3c(Sc4ccncc4Cl)n[nH]c3n2)CC1`, the half-life was 2.47 h (male Sprague-Dawley rat, plasma; oral, 10 mg/kg).
`COc1cc(C2NC(=O)NC(C)=C2C(=O)OC(C)C)cc(OC)c1OC` (stereo not shown) has a viability of 92% (MCF-10A; cell growth or viability, MTT; 50 µM, 96 h).
With `C/C(=N\c1ccc(O)cc1)c1cc2ccccc2n1C` the concentration was 173 ng/mL (male Sprague-Dawley rat, plasma; intravenous, 5 mg/kg, 5 min, single dose).
`CC1=C(C(=O)OC(C)C)C(c2cccc(O)c2)NC(=O)N1` (stereo not shown) gave a viability of 87% (MCF-10A; cell growth or viability, MTT; 50 µM, 96 h).
`O=C1CC[C@H](N2Cc3cc(N4CCN(CC5CCN(c6ccc([C@@H]7c8ccc(O)cc8CC[C@@H]7c7ccccc7)cc6)CC5)CC4)ccc3C2=O)C(=O)N1` gave a half-life of 5.24 h (female Sprague-Dawley rat, plasma; oral, 20 mg/kg, fasted).
